# Data from paper PMC7032195 (Asian Journal of Pharmaceutical Sciences, 2018).
# Where two headings read alike, the source gives them in different places.
# Columns and labels:
# [1] = Pharmacokinetics after intravenous injection in rats; type: in vivo, Sprague-Dawley rats; conditions: i.v., 10 mg/kg
# In short: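 Male Sprague-Dawley rats (~200 g), n = 3, received ethanol solutions or co-loaded mPEG-PDLA micelles i.v. at 10 mg/kg. Orbital plexus blood was drawn into heparin tubes at 0.083–12 h. Plasma was separated at 5000 rpm for 10 min and stored at −20 °C. Carbamazepine was the internal standard, with methyl tert-butyl ether extraction. UV detection was at 228 or 306 nm. Parameters are mean ± SD.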
# MCF-7 cells = assay: MTT assay of DTX, RES and their combinations at different mass ratios; type: cell-based; conditions: Homo sapiens
# In short: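 MCF-7 cells seeded at 6000 cells/well 12 h before dosing, then exposed to each test compound alone (0–50.0 or 0–100.0 µg/ml) or as 1:1 combinations (2.5+2.5 to 50+50 µg/ml); DMEM vehicle control. After two days, OD read at 490 nm. Six replicate wells per condition, at least three independent repeats. Combination index calculated for 2:1, 1:1 and 1:2 mass ratios.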
# [2] = MCF7, read-out: IC50 in MCF-7 cells
V ([1]; analyte DTX),"IC50 (MCF-7 cells; MCF7, read-out: IC50 (µg/ml) DTX)",IC50 (MCF-7 cells; [2]),V ([1]; analyte RES),"IC50 (MCF-7 cells; MCF7, read-out: IC50 (µg/ml) RES)",SMILES
3.79 ± 0.83 L/kg,10.4 ± 0.43 µg/mL,10.4 µg/mL,–,–,"CC(=O)O[C@@]12CO[C@@H]1C[C@H](O)[C@@]1(C)C(=O)[C@H](O)C3=C(C)[C@@H](OC(=O)[C@H](O)[C@@H](NC(=O)OC(C)(C)C)c4ccccc4)C[C@@](O)([C@@H](OC(=O)c4ccccc4)[C@H]21)C3(C)C [DTX, docetaxel]"
–,–,23 µg/mL,3.45 ± 2.93 L/kg,23 ± 0.54 µg/mL,"Oc1ccc(/C=C/c2cc(O)cc(O)c2)cc1 [RES, resveratrol]"
